Assay results from paper PMC6007853 (Biochemistry, 2018).
Entries after “also recorded” stand apart in the source; their conditions may differ. Where two headings read alike, the source gives them in different places.

Columns and labels:
[1] = biological target: Kv1.4 (Homo sapiens, UniProt P22459); type: cell-based; conditions: for Kv1.4 / Kv channel inhibition (in words): highest concentrations tested; for τact / τinact: voltage step from −100 mV to 0 mV, double exponential fit
How it was run: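 Kv1.4 expressed under tetracycline induction in a CHO-K1 line and recorded by automated whole-cell voltage clamp. Voltage steps went from −100 mV to 0 mV. A double exponential was fitted to current rise and decay to obtain τact and τinact. Kd values were fitted from these, n = 9, SEM. IC50 came from the best fit of peak-current inhibition ± standard deviation of the parameter fit.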

[2] = tested on: Gramicidin A (gA) channel; assay: Gramicidin A based fluorescence quench assay; type: biochemical; conditions: highest concentration tested
How it was run: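 ANTS was loaded into large unilamellar vesicles containing gramicidin A, and Tl+ was added to the suspension. Intravesicular ANTS quenching was followed over time, with nine individual repeats per trace. The initial quench rate gave the Tl+ influx rate. gA2 is the compound concentration that doubles that rate. Where gA2 was not obtained, the highest concentration tested is given.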

Sequence of Kv1.4 (P22459 whole entry): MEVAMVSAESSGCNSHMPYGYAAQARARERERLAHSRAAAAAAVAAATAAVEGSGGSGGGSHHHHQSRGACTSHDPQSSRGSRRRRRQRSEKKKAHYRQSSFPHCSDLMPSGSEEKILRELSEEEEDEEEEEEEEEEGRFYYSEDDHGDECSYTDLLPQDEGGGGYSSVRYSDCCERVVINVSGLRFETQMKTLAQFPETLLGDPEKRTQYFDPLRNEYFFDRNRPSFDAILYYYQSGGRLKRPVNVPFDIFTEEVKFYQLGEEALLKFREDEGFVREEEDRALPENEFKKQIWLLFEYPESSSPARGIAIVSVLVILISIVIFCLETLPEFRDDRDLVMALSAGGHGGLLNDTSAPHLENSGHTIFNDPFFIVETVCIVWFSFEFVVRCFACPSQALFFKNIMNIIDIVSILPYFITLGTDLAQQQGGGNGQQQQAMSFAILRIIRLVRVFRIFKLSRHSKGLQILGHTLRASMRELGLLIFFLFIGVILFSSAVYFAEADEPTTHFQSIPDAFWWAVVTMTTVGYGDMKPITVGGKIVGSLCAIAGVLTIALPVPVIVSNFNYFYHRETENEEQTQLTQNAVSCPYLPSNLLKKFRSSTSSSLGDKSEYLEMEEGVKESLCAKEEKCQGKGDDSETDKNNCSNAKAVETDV

NCCc1c(COCc2[nH]c3cc(Br)ccc3c2CCN)[nH]c2cc(Br)ccc12 [compound 14]
Kv1.4 / Kv channel inhibition (in words) [1]: strongly inhibit | IC50 ([1]; read-out: IC50 (potency against Kv1.4)): 2700 nM

NCCc1c(SSc2[nH]c3ccc(Br)cc3c2CCN)[nH]c2ccc(Br)cc12 [compound 8]
Kv1.4 / Kv channel inhibition (in words) [1]: strongly inhibit | gA assay activity / bilayer perturbation (in words) [2]: complete inactivity; also recorded: does not perturb bilayers

Cc1ccc2c(CCN)c(SSc3[nH]c4cc(C)ccc4c3CCN)[nH]c2c1 [compound 7]
Kv1.4 / Kv channel inhibition (in words) [1]: strongly inhibit

NCCc1c(SSc2[nH]c3cc(Br)ccc3c2CCN)[nH]c2cc(Br)ccc12 [1a, 6-bromo-2-mercaptotryptamine dimer]
τact ([1]; 1.5 μM BrMT): 2.54 ± 0.02 | τinact ([1]; 1.5 μM BrMT): 136.6 ± 0.6 | τact ([1]; 3 μM BrMT): 3.17 ± 0.03 | τinact ([1]; 3 μM BrMT): 181 ± 2 | τact ([1]; 6 μM BrMT): 4.2 ± 0.4 | τinact ([1]; 6 μM BrMT): 300 ± 20 | Kv1.4 / Kv channel inhibition (in words) [1]: strongly inhibit
